Measurements from ChEMBL document CHEMBL1156107, “Synthesis of new alkylaminooxysterols with potent cell differentiating activities: identification of leads for the treatment of cancer and neurodegenerative diseases” (J Med Chem, 2009).
pIC50: −log10 of the molar value. Active and inactive are the calls of the source. The rule behind the calls is not given here.

Tests used:
[1] = system: B16-F10; assay: Cytotoxicity against mouse B16F10 cells after 72 hrs by trypan blue exclusion assay; format: functional, cell-based; conditions: B16-F10, 72 h
Method in brief: (§1)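 Cells were exposed for 72 h to the test agent at increasing concentrations from 10 nM to 20 μM, at 37 °C in humidified 5% CO2. Cells were scraped and resuspended in 0.25% w/v trypan blue in PBS, and dead cells were counted under a light microscope in a Malassez chamber. IC50 is the concentration giving 50% cytotoxicity. Values are mean ± SE of three independent experiments, each run in duplicate.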

[2] = system: MCF7; assay: Induction of human MCF7 cell differentiation assessed as lipid accumulation in intracytoplasmic vesicle at 1 uM after 48 hrs by oil red O staining-based light microscopy; format: functional
Method in brief: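 MCF-7 cells on glass coverslips treated with drug, fixed in 3.7% paraformaldehyde for 1 h at room temperature, and stained with oil red O in 60% isopropanol with hematoxylin counterstain. Dye extracted with isopropanol and read at 510 nm, with control subtracted and the value normalized to SYBR green DNA stain.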

[3] = system: SK-MEL-28; assay: Effect on human SK-MEL-28 cell morphology assessed as change from fibroblastic to melanocytic morphology at 1 uM after 48 hrs by light microscopy
[4] = system: SK-MEL-28; assay: Effect on human SK-MEL-28 cell morphology assessed as appearance of type 4 melanosomes at 1 uM after 48 hrs by transmission electron microscopy
[5] = system: MCF7; assay: Induction of human MCF7 cell differentiation assessed as milk fat accumulation in intracytoplasmic vesicle at 1 uM after 48 hrs by Bligh and Dyer method; format: functional, cell-based
Method in brief: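 MCF-7 cells (5 million) exposed to vehicle or compound for 48 h, washed three times in PBS. Lipids extracted by the Bligh and Dyer method and triglycerides quantified.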

[6] = system: A549; assay: Cytotoxicity against human A549 cells after 72 hrs by trypan blue exclusion assay; format: functional, cell-based; conditions: A549, 72 h; method in brief: as §1
[7] = system: P19; assay: Cytotoxicity against mouse P19 cells assessed as modification of cell morphology; format: functional
[8] = system: MCF7; assay: Cell cycle arrest in human MCF7 cells assessed as accumulation at S phase at 1 uM after 48 hrs by FACS analysis; format: functional
Method in brief: (§2)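 Cells plated at 250 000 per 100 mm plate and exposed to solvent vehicle or compound for 48 h. Trypsinized cells fixed in 70% ethanol, treated with 100 μg/mL RNase A for 30 min at 37 °C, then stained with 50 μg/mL propidium iodide in 0.25% Tween-20 for 30 min at 37 °C in the dark. DNA content of 1 × 10⁶ cells read by flow cytometry, giving sub-G1, G0/G1, S and G2/M fractions.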

[9] = system: MCF7; assay: Cell cycle arrest in human MCF7 cells assessed as accumulation at G1 phase at 1 uM after 48 hrs by FACS analysis; format: functional; method in brief: as §2
[10] = system: U-937; assay: Cytotoxicity against human U937 cells assessed as modification of cell morphology; format: functional
[11] = system: P19; assay: Induction of dendrite outgrowth in IL-4/GMCSF-stimulated mouse P19 cells assessed as dendrite length after 48 hrs by light microscopy; format: functional
[12] = system: SK-N-SH; assay: Cytotoxicity against human SK-N-SH cells after 72 hrs by trypan blue exclusion assay; format: functional, cell-based; method in brief: as §1
[13] = system: NB-4; assay: Cytotoxicity against human NB4 cells after 72 hrs by trypan blue exclusion assay; format: functional, cell-based; conditions: NB-4, 72 h; method in brief: as §1
[14] = system: U-937; assay: Cytotoxicity against human U937 cells after 72 hrs by trypan blue exclusion assay; format: functional, cell-based; conditions: U-937, 72 h; method in brief: as §1
[15] = system: U-937; assay: Cytotoxicity against human U937 cells after 3 days by trypan blue exclusion assay; format: functional, cell-based; conditions: Homo sapiens, U-937, 72 h; read-out: IC50
Method in brief: (§3)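 U937 and P19 cells treated with compound. Cell death scored by trypan blue exclusion, with cells scraped, suspended in 0.25% w/v trypan blue in PBS and counted in a Malassez cell. IC50 is the concentration giving 50% cytotoxicity.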

[16] = system: SK-MEL-28; assay: Cell cycle arrest in human SK-MEL-28 cells assessed as accumulation at S phase at 1 uM after 48 hrs by FACS analysis; format: functional; method in brief: as §2
[17] = Cytotoxicity against human U87 cells after 72 hrs by trypan blue exclusion assay; format: functional, cell-based, U-87MG ATCC; conditions: U-87 MG; method in brief: as §1
[18] = system: P19; assay: Cytotoxicity against mouse P19 cells after 72 hrs by trypan blue exclusion assay; format: functional, cell-based; conditions: P19, 72 h; method in brief: as §1
[19] = system: HCT-8; assay: Cytotoxicity against human HCT8 cells after 72 hrs by trypan blue exclusion assay; format: functional, cell-based; conditions: HCT-8, 72 h; method in brief: as §1
[20] = Cytotoxicity against mouse TSA cells after 72 hrs by trypan blue exclusion assay; format: functional, cell-based; conditions: TS/A; method in brief: as §1
[21] = system: SK-MEL-28; assay: Induction of melanogenesis in human SK-MEL-28 cells assessed as cellular melanin content at 1 uM after 48 hrs by fluorimetry; format: functional, cell-based; conditions: in the assay text read “by spectrophotometry” for “by fluorimetry”
Method in brief: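 SK-Mel-28 cells exposed to compound, washed in PBS and pelleted. Pellets of 2 × 10⁶ cells dissolved in 1 M NaOH for 1 h at 80 °C. Melanin read spectrophotometrically at 405 nm.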

[22] = system: SH-SY5Y; assay: Cytotoxicity against human SH-SY5Y cells after 72 hrs by trypan blue exclusion assay; format: functional, cell-based; method in brief: as §1
[23] = system: SW-620; assay: Cytotoxicity against human SW620 cells after 72 hrs by trypan blue exclusion assay; format: functional, cell-based; conditions: SW-620, 72 h; method in brief: as §1
[24] = system: SK-MEL-28; assay: Cytotoxicity against human SK-MEL-28 cells after 72 hrs by trypan blue exclusion assay; format: functional, cell-based; conditions: SK-MEL-28, 72 h; method in brief: as §1
[25] = system: MCF7; assay: Cell cycle arrest in human MCF7 cells assessed as accumulation at pre-G1 phase at 1 uM after 48 hrs by FACS analysis; format: functional; method in brief: as §2
[26] = system: U-937; assay: Induction of dendrite outgrowth in IL-4/GMCSF-stimulated human U937 cells assessed as dendrite length after 48 hrs by light microscopy; format: functional
Method in brief: (§4)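 U937 cells at 1.1 × 10⁶ cells/mL were primed with 10 ng/mL PMA for 48 h in RPMI with 10% heat-inactivated serum. Adherent cells were then given 100 ng/mL IL-4 plus 100 ng/mL GM-CSF or 100 nM compound for 48 h. Dendrite length scored by light microscopy, from none to over 100 μm with a contact network.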

[27] = system: KG-1; assay: Cytotoxicity against human KG1 cells after 72 hrs by trypan blue exclusion assay; format: functional, cell-based; conditions: KG-1, 72 h; method in brief: as §1
[28] = system: SK-MEL-28; assay: Cell cycle arrest in human SK-MEL-28 cells assessed as accumulation at G2/M phase at 1 uM after 48 hrs by FACS analysis; format: functional; conditions: in the assay text read “G0/G1 phase” for “G2/M phase”; method in brief: as §2
[29] = system: P19; assay: Induction of dendrite out growth in IL-4/GMCSF-stimulated mouse P19 cells assessed as dendrite length at 100 nM after 48 hrs by light microscopy; format: functional
[30] = system: SK-MEL-28; assay: Cell cycle arrest in human SK-MEL-28 cells assessed as accumulation at pre-G1 phase at 1 uM after 48 hrs by FACS analysis; format: functional; method in brief: as §2
[31] = system: MCF7; assay: Cell cycle arrest in human MCF7 cells assessed as accumulation at G2/M phase at 1 uM after 48 hrs by FACS analysis; format: functional; method in brief: as §2
[32] = system: P19; assay: Cytotoxicity against mouse P19 cells after 3 days by trypan blue exclusion assay; format: functional, cell-based; conditions: Mus musculus, P19, 72 h; read-out: IC50; method in brief: as §3
[33] = system: SK-MEL-28; assay: Induction of melanogenesis in human SK-MEL-28 cells assessed as cellular melanin content at 1 uM after 48 hrs by spectrophotometry
[34] = Cytotoxicity against mouse Neuro2a cells after 72 hrs by trypan blue exclusion assay; format: functional, cell-based; conditions: N2a; method in brief: as §1
[35] = system: U-937; assay: Induction of dendrite out growth in IL-4/GMCSF-stimulated human U937 cells assessed as dendrite length at 100 nM after 48 hrs by light microscopy; format: functional; method in brief: as §4
[36] = system: MCF7; assay: Cytotoxicity against human MCF7 cells after 72 hrs by trypan blue exclusion assay; format: functional, cell-based; conditions: MCF7, 72 h; method in brief: as §1
[37] = system: SK-MEL-28; assay: Cell cycle arrest in human SK-MEL-28 cells assessed as accumulation at G1 phase at 1 uM after 48 hrs by FACS analysis; format: functional; method in brief: as §2
[38] = system: MCF7; assay: Induction of human MCF7 cell differentiation assessed as stimulation of milk fat globulin expression at 1 uM after 48 hrs by immunocytochemistry; format: functional, cell-based

Question: With `CC(C)CCC[C@@H](C)[C@H]1CC[C@H]2[C@@H]3C[C@@H](NCCc4cnc[nH]4)[C@@]4(O)C[C@@H](O)CC[C@]4(C)[C@H]3CC[C@]12C` [DENDROGENIN A] as the molecule, how does the pIC50 [1] read?
Answer: 6.17

Question: What about the Activity [2] of the same molecule?
Answer: Active

Question: What about the Activity [3] of the same molecule?
Answer: Active

Question: And the Activity [4]?
Answer: Active

Question: What about the Activity [5] of the same molecule?
Answer: Active

Question: What about the pIC50 [6] of the same molecule?
Answer: 5.59

Question: What about the Activity [7] of the same molecule?
Answer: 65%

Question: And the Activity [8]?
Answer: 11%

Question: What about the Activity [9] of the same molecule?
Answer: 75%

Question: And the Activity [10]?
Answer: 40%

Question: And the Activity [11]?
Answer: > 200 um

Question: And the pIC50 [12]?
Answer: 5.65

Question: And the pIC50 [13]?
Answer: 5.88

Question: And the pIC50 [14]?
Answer: 6.10

Question: What about the pIC50 [15] of the same molecule?
Answer: 6.10

Question: And the Activity [16]?
Answer: 7%

Question: What about the pIC50 [17] of the same molecule?
Answer: 6.13

Question: And the pIC50 [18]?
Answer: 5.74

Question: And the pIC50 [19]?
Answer: 6.05

Question: And the pIC50 [20]?
Answer: 5.89

Question: What about the Activity [21] of the same molecule?
Answer: Active

Question: And the pIC50 [22]?
Answer: 5.87

Question: What about the pIC50 [23] of the same molecule?
Answer: 6.38

Question: And the pIC50 [24]?
Answer: 5.67

Question: And the Activity [25]?
Answer: 3%

Question: And the Activity [26]?
Answer: > 200 um

Question: And the pIC50 [27]?
Answer: 5.26

Question: And the Activity [28]?
Answer: 10%

Question: And the Activity [29]?
Answer: 50 um

Question: What about the Activity [30] of the same molecule?
Answer: 1%

Question: And the Activity [31]?
Answer: 11%

Question: What about the pIC50 [32] of the same molecule?
Answer: 5.62

Question: What about the Activity [33] of the same molecule?
Answer: Active

Question: And the pIC50 [34]?
Answer: 5.63

Question: And the Activity [35]?
Answer: 50 um

Question: What about the pIC50 [36] of the same molecule?
Answer: 5.64

Question: And the Activity [37]?
Answer: 82%

Question: What about the Activity [38] of the same molecule?
Answer: Active
